# Sampled rows, rich in hits. Any-hit rate of the full collection: about 1.5%.
# 697 NFkB inh: inhibitors of the PMA/ionomycin-induced NF-kB reporter in 697 B cells; inhibition, % at 4 µM; actives 0.33% (n = 330,000); 697 B-cell NF-kB luciferase reporter, 16 h; AID 435022; in the data active means inhibition above about 35%
# GalR3 antagonist: human GalR3 antagonism; actives 0.44% (n = 360,000); inhibition, % at 3 µM; HEK293 GalR3-CNG cAMP membrane potential fluorescence; galR3 body fused to GalR1 C-terminus;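 active means inhibition above the screen-wide average plus 3 SD, cut at about 13% in these data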;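 further: forskolin and galanin both at EC90 stimulate the cells; cAMP rise reported by CNG channel membrane potential dye signal; 0% = forskolin plus galanin with DMSO and 100% = forskolin alone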
# Target sequence (O60755 1-299 limits assumed): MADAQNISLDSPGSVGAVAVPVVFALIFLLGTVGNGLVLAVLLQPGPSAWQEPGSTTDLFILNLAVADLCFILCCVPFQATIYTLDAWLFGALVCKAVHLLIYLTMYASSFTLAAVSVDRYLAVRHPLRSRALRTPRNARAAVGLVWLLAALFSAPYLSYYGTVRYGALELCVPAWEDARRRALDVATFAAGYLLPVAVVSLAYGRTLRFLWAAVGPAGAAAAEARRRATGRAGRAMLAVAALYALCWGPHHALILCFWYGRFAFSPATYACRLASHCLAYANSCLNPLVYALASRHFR
# GASC-1 inh: blocks human GASC-1 demethylase activity | Q9H3R0 | GST-JMJD2C(1-420) H3K9me3 demethylation, DELFIA europium | inhibition, % at 2.35 µM | actives 0.069% (n = 330,000) | AID 2099;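 active means more than half of a compound's replicate wells show inhibition beyond 50%, single wells judged on their own value; inconclusive means some, but no more than half, of replicates pass 50% inhibition; inactive means no replicate passes 50% inhibition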;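 further: signal counts dimethyl H3K9 product captured on neutravidin plate; 0% = median of DMSO wells and 100% = 0.3 times that DMSO median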
# Target sequence (Q9H3R0 1-420 limits assumed): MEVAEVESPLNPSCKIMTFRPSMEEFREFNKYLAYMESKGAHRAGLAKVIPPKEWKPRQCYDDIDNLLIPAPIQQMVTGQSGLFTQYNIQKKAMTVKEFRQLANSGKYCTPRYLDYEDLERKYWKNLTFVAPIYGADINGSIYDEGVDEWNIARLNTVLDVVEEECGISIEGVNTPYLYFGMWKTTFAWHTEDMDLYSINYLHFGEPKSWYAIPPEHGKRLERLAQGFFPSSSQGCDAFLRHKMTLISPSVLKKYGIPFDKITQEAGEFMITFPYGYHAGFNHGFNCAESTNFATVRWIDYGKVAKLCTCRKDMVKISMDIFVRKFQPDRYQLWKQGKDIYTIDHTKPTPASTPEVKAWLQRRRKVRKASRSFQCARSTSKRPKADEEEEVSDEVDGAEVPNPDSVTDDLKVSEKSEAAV
# NR2E3 ag-1: activates human photoreceptor nuclear receptor NR2E3 | Q9Y5X4 | GST-NR2E3/biotin-RetCOR TR-FRET, 1536-well | inhibition of corepressor binding, % at 4.78 µM | actives 0.12% (n = 320,000);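 active means percent inhibition above the cutoff of mean plus 3 SD of all tested compounds, set per screening campaign, cut at about 20% in these data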;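 further: 0% = DMSO wells and 100% = biotin wells as full block of FRET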
#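 System: GST-tagged NR2E3 plus biotinylated RetCOR corepressor; Buffer or medium: pH 7.5 Tris-based buffer; Probe or stimulus: RetCOR corepressor, biotinylated, 7 nM; Doses: compound at 4.8 µM, single dose; Schedule: 5 h incubation at 4 °C; Technique: time-resolved FRET; Evaluation: percent inhibition of TR-FRET ratio; Replication: one well per compound, singlicate testing.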
# Jurkat NFkB inh: lowers PMA/ionomycin-induced NF-kB signal in Jurkat cells; inhibition, % at 4 µM; actives 0.53% (n = 330,000); AID 435003; PMA/ionomycin-induced NF-kB luciferase reporter, luminescence; in the data active means inhibition above about 50%
# NR2E3 ag-2: agonists of human NR2E3 nuclear receptor. inhibition of corepressor binding, % at 3.98 µM. CHO-S Gal4-NCOR/VP16-NR2E3 two-hybrid, luciferase. actives 0.35% (n = 360,000). AID 602229;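 active means inhibition above the mean of all tested compounds plus 3 SD, cut at about 70% in these data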;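 further: 0% = DMSO with NR2E3 transfected cells and 100% = cells lacking NR2E3 construct; higher means lower luciferase signal from less NR2E3 corepressor binding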
# GalR3 antag conf: GalR3 (human) antagonism, confirmation; shares compounds with GalR3 antagonist; HEK293 GalR3 CNG cAMP biosensor, membrane potential fluorescence; galR3 fused to GalR1 carboxy tail; challenged with forskolin and galanin at EC90; inhibition, % at 3 µM; actives 59% (n = 1,600);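 active means inhibition above the primary screen's cutoff, the mean inhibition of all screened compounds plus 3 SD, cut at about 13% in these data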;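 further: 0% = forskolin plus galanin and 100% = forskolin alone with DMSO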
# CNG parental: parental cell agonism counter-screen for GalR3 antagonists; shares compounds with GalR3 antagonist; HEK293-CNG parental cells, cAMP membrane potential fluorescence; normalised: DMSO wells 0%, forskolin wells 100%; activation, % at 3 µM; actives 10% (n = 1,600); AID 652268; in the data active means activation above about 1.3%
# * hit, by the source's call; ? = inconclusive; · = not tested or not shown.
SMILES,697 NFkB inh,GalR3 antagonist,GASC-1 inh,NR2E3 ag-1,Jurkat NFkB inh,NR2E3 ag-2,GalR3 antag conf,CNG parental
Cc1cc(C)c(OCCCNC2CCCC2)c(Br)c1,-5.6,-9.8,15.0,0.8,1.0,19.6,·,·
O=C(NCC(F)(F)F)c1ccc2sc([C@@H]3O[C@H](CO)[C@H](O)[C@H](O)[C@H]3O)nc2c1,·,40.4*,·,·,·,12.6,0.1,0.0
COc1ccc(CC(=O)N2CCN(c3ccc(C4=NNC(=O)CC4C)cc3)CC2)cc1 (configuration not stated),1.6,75.7*,7.8,-4.2,-0.1,6.7,87.2*,-0.1
COc1ccc(C(=O)C2CCCN(C(=O)c3ccoc3C)C2)cc1F (configuration not stated),8.4,12.6*,5.2,1.8,-10.7,5.7,8.4,0.4
Cc1cc(NCCO)nc(-n2nc(C)cc2C)n1,18.2,13.4*,3.9,-2.6,11.3,-27.6,-0.5,-0.1
Fc1ccc(CN2CCN(c3ncc(Cc4ccccc4)cn3)CC2)c(Cl)c1,·,81.9*,·,·,·,·,109.2*,-0.2
O=c1cc(CN(Cc2ccccc2)Cc2ccccc2)c2ccccc2o1,·,-6.0,·,·,·,-14.0,·,·
CCOc1ccc(OCc2cccc(C(=O)N3CCCCCC3)c2)cc1,-26.7,-5.3,28.7,-0.1,26.1,-211.6,·,·
Cc1ccc(N2C(=O)c3cccc4c(N5CCN(C)CC5)ccc(c34)C2=O)c2cccnc12,-17.2,·,0.0,-1.8,32.6,·,·,·
O=c1cc(CSc2nnc(-c3cccs3)n2Cc2ccccc2)nc2sc3ccccc3n12,-60.3,73.6*,-7.9,1.7,30.9,33.5,107.5*,0.2
CC1CN(C)C(C)C/C1=N/Oc1ccccc1[N+](=O)[O-] (configuration not stated),2.6,13.2*,-0.1,3.1,-4.3,-6.1,2.7,0.4
Cc1ccc(S(=O)(=O)N2CCN(C(=O)COC(=O)CCOc3ccc(C(C)(C)C)cc3)CC2)cc1,-20.3,20.4*,-7.6,2.2,-5.3,-15.0,19.9*,-0.6
CN(C)c1nc(Oc2ccc(N)cc2)nc(N(C)C)n1,2.1,-2.4,0.4,3.7,-4.4,2.4,·,·
CCCn1c(SC(C)C(=O)NCC2CCCO2)nc2sc3c(c2c1=O)CCC3 (configuration not stated),-14.1,-0.4,1.9,-0.5,14.9,-28.4,·,·
CCc1cccc(NC(=O)CN(C)S(=O)(=O)c2cccs2)c1,-3.2,14.1*,1.6,3.5,-7.8,-22.8,12.0,-0.3
C=CCOn1c(=O)c(-c2ccc(F)cc2)[n+]([O-])c2ccccc21,-1.7,-7.5,9.8,·,1.3,-10.7,·,·
O=C(Nc1ccccc1C1CC1)c1cccs1,4.2,78.1*,-29.1,3.8,5.1,4.1,-9.4,0.2
Cc1ccc(C(=O)NCCCNC(=O)c2ccco2)cc1C,-4.4,-3.3,14.7,4.7,-11.7,-9.8,·,·
COc1ccccc1CCC(=O)OCC(=O)Nc1ccc2[nH]c(=O)[nH]c2c1,19.3,-3.8,-32.7,-1.3,-4.6,0.9,·,·
COCCC(C(=O)Oc1c(C(C)(C)C)cc(C)cc1C(C)(C)C)c1ccccc1 (configuration not stated),3.4,-3.7,3.2,3.2,-11.3,12.1,·,·
Cc1ccc(C(=O)NCC(=O)Nc2ccc(S(=O)(=O)Nc3cc(C)nc(C)n3)cc2)cc1,-25.2,-4.0,1.8,·,-9.7,3.3,·,·
Cc1ccc(NC(=O)N2CCc3ccccc32)cc1,-247.7,-1.7,3.2,0.5,-130.7,-109.9,·,·
CC1=CCC[C@@H]2[C@]3(CC/C(=C/CO)CO)CO[C@@]2(C1)[C@@H](O)C[C@H]3C,·,-7.0,·,·,·,2.1,·,·
CCOC(=O)/C=C/C(=O)Nc1ccc(S(=O)(=O)Nc2c(C)cc(C)cc2C)cc1,10.6,0.8,-14.0,5.0,-0.3,-19.9,·,·
F[B-](F)(F)c1cncc2ccccc12,·,-7.2,·,·,·,8.8,·,·
SMILES,697 NFkB inh,GalR3 antagonist,GASC-1 inh,NR2E3 ag-1,Jurkat NFkB inh,NR2E3 ag-2,GalR3 antag conf,CNG parental
COc1ccc(C(=O)NCC(=O)OCC(=O)c2ccc3c(c2)NC(=O)CO3)cc1OC,9.5,72.5*,14.8,5.4,-0.5,5.4,-2.4,-0.1
COc1cccc(C2C3=C(CC(C)(C)CC3=O)Nc3cc(OC)c(OC)cc32)c1 (configuration not stated),17.9,14.7*,-4.4,0.3,5.5,1.5,23.0*,0.1
CCCCn1c(-c2nonc2NC(=O)c2ccccc2Cl)nc2ccccc21,·,19.4*,·,·,·,-7.6,-0.4,0.2
Cc1c(C(=O)Nc2ccc3c4c(cccc24)CC3)cccc1[N+](=O)[O-],-20.7,-2.2,-0.8,0.2,-1.7,-5.0,·,·
CCN(CC)c1ccc(C2=NNC(=O)CC2C)cc1[N+](=O)[O-] (configuration not stated),21.0,52.0*,-2.8,-0.5,2.8,-3.2,64.7*,-0.1
CCC(=O)c1ccc(OCC(=O)O)cc1,·,·,-6.8,·,·,-5.2,-1.7,0.1
O=C(COC(=O)/C=C/c1ccco1)NCc1ccco1,-7.2,15.4*,-2.0,4.0,20.1,-12.1,-1.4,0.3
CCOC(=O)C(=CNc1ccc(S(N)(=O)=O)cc1)C(=O)OCC,21.8,12.6*,-6.7,-0.1,7.3,-29.6,29.0*,0.6
COc1cc2c(cc1OC)-c1cc(Nc3ccc(N(C)C)cc3)nc(=O)n1CC2,-13.5,36.3*,6.6,-9.7,-5.7,-19.0,55.3*,-0.2
O=C(O)CCCCCCCCCCP(=O)(c1ccccc1)c1ccccc1,-16.9,13.1*,3.6,-1.0,-12.6,-1.1,-1.7,0.3
Cn1c2ccccc2c(=O)c2cc(C#CC3(O)CCCCC3)ccc21,-151.8,-4.7,3.3,-0.6,-81.3,-3.9,·,·
CCN(c1ccccc1)S(=O)(=O)c1ccc(Cl)c(C(=O)Nc2ccncc2)c1,·,-4.4,·,·,·,18.7,·,·
Cc1cc(C(=O)Nc2cccc(/C=C/C(=O)O)c2)c(C)o1,5.3,46.2*,5.1,3.5,3.2,-6.2,88.5*,0.1
CCCCNC(=O)C1CCCN(S(=O)(=O)CC)C1 (configuration not stated),-25.8,14.4*,-6.7,0.3,0.9,-8.3,0.1,-0.1

# Bioassay records as filed in PubChem BioAssay.
